Test results taken from publication PMC5097029 (Biochimica et biophysica acta, 2016).
Where “and” joins values, the source holds several entries; their conditions need not be identical. Equal values may be shown once. Ends that are not written are not given here.

How the values were obtained:
Jurkat T-ALL cells [1] = experiment: LDH-release time course, Jurkat cells; type: cell-based, human
How it was run: (§1)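 Jurkat cells or PBMCs (density-gradient isolated from healthy donors' venous blood) were cultured at 37°C, 5% CO₂, with test compound over a time course. Supernatants taken at each time point were assayed for LDH activity with a commercial kit. Percent cytotoxicity = (E−N)/(P−N)×100, with vehicle as negative and Triton X-100 as positive control. Values are the mean of 3 independent experiments ± SEM.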

HOPC myeloma cells = type: cell-based, mouse; conditions: read-out: IC50 toward myeloma cells
[2] = test system: breast cancer cells (MDA-MB-231, SKBR3, MDA-MB-468, T47D, 4T1); type: cell-based, human; mouse; conditions: read-out: IC50 toward breast cancer cells
[3] = test system: leukemia cells (Jurkat, THP-1); type: cell-based, human; conditions: read-out: IC50 toward leukemia cells
Jurkat T-ALL cells [4] = experiment: Propidium iodide uptake, Jurkat; type: cell-based, human; conditions: 25 μM, 5 or 10 min
How it was run: (§2)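 Jurkat or MDA-MB-231 cells (5 × 10⁵) were exposed to test compound or vehicle. PI (10 μg/ml final) was added 5 min before flow cytometry, and mean channel fluorescence was recorded. For Jurkat, exposure lasted 5 or 10 min, with n=3.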

[5] = MTT cytotoxicity assay, MDA-MB-231 cells; type: cell-based, human; conditions: % Cytotoxicity, MTT, 24 h, mean ± SEM
[6] = test system: MDA-MB-231 breast cancer cells; experiment: MTT cytotoxicity assay, MDA-MB-231 cells; type: cell-based, human; conditions: read-out: IC50 in MDA-MB-231 breast cancer cells; C-terminal amide form
[7] = MTT cytotoxicity assay, Jurkat cells; type: cell-based, human; conditions: % Cytotoxicity, Jurkat, MTT, 24 h, mean ± SEM
Jurkat T leukemia cells = experiment: MTT cytotoxicity assay, Jurkat cells; type: cell-based, human; conditions: for effect of pan-caspase inhibitor BOC-D-FMK on induced cell death: BOC-D-FMK 40 μM
Jurkat cells = experiment: DNA laddering; type: cell-based, human; conditions: 0.1-25 μM, 4 h
How it was run: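 Jurkat cells (RPMI 1640, 5% CO₂, 37°C) were exposed to test compound for 4 h, alongside medium, vehicle and 50 μM etoposide (4 h or 24 h) controls. DNA was extracted with a kit and run on a 0.8% agarose gel to look for laddering.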

[8] = test system: cancer cells and normal cells; experiment: Specificity factor: IC50 in cancer cells versus normal cells; type: cell-based; conditions: depending on the cancer cell line and the normal cell compared
Jurkat T-ALL cells [9] = experiment: Combination with chemotherapeutic agents, MTT assay 72 h; type: cell-based, human
How it was run: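 Jurkat cells in RPMI 1640 (2.5% FBS final), seeded at 5 × 10⁵ cells/ml just before treatment. Increasing concentrations of a chemotherapeutic agent, with or without test peptide fixed at 4.5 μM, for 72 h at 37°C, 5% CO₂. MTT added at […] final for the last 2 h; DMSO-solubilised formazan read at 490 nm. Percent cytotoxicity scaled between vehicle and 1% Triton X-100; mean of 3 independent experiments ± SEM.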

[10] = Calcein leakage from large unilamellar vesicles; conditions: 20 min; for calcein leakage (membrane disruption) from LUVs: LUVs of 100% anionic lipid POPS; for calcein leakage from LUVs as lipid composition became less negatively charged: greater proportion of zwitterionic lipid POPC
How it was run: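 LUVs were made from POPC/POPS films (1 mg total lipid) hydrated in 10 mM Tris, 150 mM NaCl, 1 mM EDTA, pH 7.4, with 70 mM calcein. Suspensions were freeze-thawed five times, extruded 15 times through 100 nm filters, and cleared of free dye on Sephadex G-50. Vesicles were diluted to 10 μM final lipid, given peptide at set peptide:lipid molar ratios and held ~20 min at room temperature. Ex 490/em 520 was read against 1% Triton X-100 and water controls. Samples were run at least in duplicate per preparation; values are the mean of three experiments ± SD.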

[11] = test system: MDA-MB-231 breast cancer cells; experiment: Propidium iodide uptake, MDA-MB-231; type: cell-based, human
How it was run: as §2

[12] = MTT cytotoxicity assay, normal PBMCs; type: cell-based, human; conditions: % Cytotoxicity, PBMCs, MTT, 24 h, mean ± SEM
PBMCs = experiment: MTT cytotoxicity assay, normal PBMCs; type: cell-based, human; conditions: read-out: IC50 to PBMC; normal cells (PBMC)
[13] = test system: 4T1 mouse mammary carcinoma; experiment: 4T1 mammary carcinoma model in BALB/c mice; type: in vivo; conditions: IP, gemcitabine 60 mg/kg Q7D, Mastoparan 6 mg/kg Q2D, from day 5
Hemolysis assay = type: cell-based, human; conditions: % Hemolysis, human erythrocytes, 4 h, mean ± SEM
human erythrocytes = experiment: Hemolysis assay; type: cell-based; conditions: screen of 24 short cationic peptides
[14] = MTT cytotoxicity assay, primary HMECs; type: cell-based, human; conditions: % Cytotoxicity, 24 h, mean ± SEM
How it was run: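 Primary HMECs (MEGM-maintained, ≤6 passages) were seeded at 2 × 10⁵ cells/ml 24 h before treatment. They were exposed for 24 h at 2.5% final FBS, 37°C, 10% CO₂. MTT ([…] final) was added for the last 2 h, with 1% Triton X-100 as the 100%-death control. Formazan was dissolved in DMSO and OD 490 read. Cytotoxicity = (E−N)/(P−N)×100 against vehicle and Triton controls; values are the mean of 3 independent experiments ± SEM.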

primary PBMCs = experiment: LDH-release time course, PBMCs; type: cell-based, human
How it was run: as §1

[15] = test system: Paclitaxel-resistant MCF7-TX400 cells; experiment: Trypan blue exclusion, MCF7 and MCF7-TX400; type: cell-based, human; conditions: 24 h
How it was run: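 MCF7 and paclitaxel-resistant MCF7-TX400 cells were maintained in DMEM/10% FBS at 10% CO₂ for ≤30 passages. They were cultured with or without test compound for 24 h, and viability was scored by trypan blue exclusion counts. Values are the mean of 3 independent experiments ± SEM.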

[16] = Mastoparan 4.5 μM (IC10) with vinblastine, Jurkat, MTT 72 h

For `CC[C@H](C)[C@H](N)C(=O)N[C@@H](CC(N)=O)C(=O)N[C@@H](CC(C)C)C(=O)N[C@@H](CCCCN)C(=O)N[C@@H](C)C(=O)N[C@@H](CC(C)C)C(=O)N[C@@H](C)C(=O)N[C@@H](C)C(=O)N[C@@H](CC(C)C)C(=O)N[C@@H](C)C(=O)N[C@@H](CCCCN)C(=O)N[C@@H](CCCCN)C(=O)N[C@H](C(=O)N[C@@H](CC(C)C)C(N)=O)[C@@H](C)CC` [Mastoparan, INLKALAALAKKIL-NH2], the “time at which cytotoxicity peaked” value (Jurkat T-ALL cells [1]) was 8 h, the IC50 (HOPC myeloma cells) was ~11 µM and the IC50 [2] was 20 to 24 µM. For the same compound, the IC50 [3] was 8 to 9.2 µM, the “PI uptake (membrane integrity)” value (Jurkat T-ALL cells [4]) was “rapid PI uptake” and the cytotoxicity ([5]; MDA-MB-231, 10 μM Mastoparan) was 20 ± 1%. The cytotoxicity ([5]; MDA-MB-231, 25 μM Mastoparan) was 62 ± 2%, the cytotoxicity ([5]; MDA-MB-231, 50 μM Mastoparan) was 96 ± 1% and the IC50 [6] was 22 µM. It also gave a cytotoxicity ([7]; 10 μM Mastoparan) of 64 ± 7%, a cytotoxicity ([7]; 25 μM Mastoparan) of 95 ± 4% and a cytotoxicity ([7]; 50 μM Mastoparan) of 97 ± 1%. For the same compound, the “effect of pan-caspase inhibitor BOC-D-FMK on induced cell death” value (Jurkat T leukemia cells; Jurkat, MTT 24 h) was “not reversed”, the “cytotoxic potency of amidated form compared with free carboxyl form” value (Jurkat T leukemia cells; Jurkat, MTT 24 h) was “significantly more potent” and the “fold more potent than Mastoparan-COOH” value (Jurkat T leukemia cells; Mastoparan-NH2 versus Mastoparan-COOH) was 8–11 fold. For the same compound, the IC50 (Jurkat T leukemia cells; read-out: IC50 in Jurkat T-ALL cells, C-terminal amide form) was 9.1 µM, the DNA laddering (Jurkat cells) was “did not cause DNA laddering” and the “specificity factor (selectivity index): fold-difference in the IC50 between cancer cells and normal cells” value [8] was 2–6 fold. For the same compound, the IC10 concentration (Jurkat T-ALL cells [9]; Jurkat T-ALL cells) was 4.5 µM, the “fold reduction of the EC50 of etoposide” value (Jurkat T-ALL cells [9]; Mastoparan 4.5 μM (IC10) with etoposide, Jurkat, MTT 72 h) was “approximately 2 fold” and the “increase of vinblastine-mediated cytotoxicity” value (Jurkat T-ALL cells [9]; [16]) was 10% and ~ 10%. For the same compound, the ΔIC50 of vinblastine (Jurkat T-ALL cells [9]; [16]) was ~ 1.2 fold, the “calcein leakage (membrane disruption) from LUVs” value [10] was “caused membrane disruption” and the “calcein leakage from LUVs as lipid composition became less negatively charged” value [10] was “largely unchanged”. The “PI uptake (membrane integrity)” value [11] was “rapid PI uptake”, the cytotoxicity ([12]; 10 μM Mastoparan) was 13 ± 5% and the cytotoxicity ([12]; 25 μM Mastoparan) was 29 ± 7%. For the same compound, the cytotoxicity ([12]; 50 μM Mastoparan) was 49 ± 3%, the IC50 (PBMCs) was 48 µM and the “tumour growth (tumour volume and mass) in comparison to saline-treated mice” value [13] was “not statistically significant”. For the same compound, the hemolysis (Hemolysis assay; 10 μM Mastoparan) was 1 ± 1%, the hemolysis (Hemolysis assay; 25 μM Mastoparan) was 2 ± 1% and the hemolysis (Hemolysis assay; 50 μM Mastoparan) was 7 ± 1%. The “hemolytic activity in preliminary screen” value (human erythrocytes) was “devoid of hemolytic activity”, the cytotoxicity ([14]; 10 μM Mastoparan) was 16 ± 1% and the cytotoxicity ([14]; 25 μM Mastoparan) was 37 ± 7%. For the same compound, the cytotoxicity ([14]; 50 μM Mastoparan) was 67 ± 14%, the “time at which cytotoxicity peaked” value (primary PBMCs) was 8 h and the “toxicity to MCF7-TX400 cells compared with parental MCF7 cells” value [15] was “as toxic”.
In the case of `COc1cc([C@@H]2c3cc4c(cc3[C@@H](O[C@@H]3O[C@@H]5CO[C@@H](C)O[C@H]5[C@H](O)[C@H]3O)[C@H]3COC(=O)[C@H]23)OCO4)cc(OC)c1O` [etoposide, reference compound], the “effect of pan-caspase inhibitor BOC-D-FMK on induced cell death” value (Jurkat T leukemia cells; Jurkat, MTT 24 h) is reported as “significantly reduced”.
For `Nc1ccn([C@@H]2O[C@H](CO)[C@@H](O)C2(F)F)c(=O)n1` [gemcitabine, reference compound], the “tumour growth (tumour volume and mass) in comparison to saline-treated mice” value [13] was “not statistically significant”.
With “INLKALAALAKKIL-COOH (INLKALAALAKKIL-OH) [Mastoparan-COOH, reference compound]” the “calcein leakage (membrane disruption) from LUVs” value [10] was “caused membrane disruption” and the “calcein leakage from LUVs as lipid composition became less negatively charged” value [10] was “significantly reduced”.
